Laboratory results taken from article PMC6338520 (Cell chemical biology, 2018).

Key:
TgPPT1 = TgPPT1 (Toxoplasma gondii, UniProt S4UG63); experiment: Steady-state kinetics of fluorogenic substrate hydrolysis by recombinant TgPPT1; format: biochemical; conditions: QStE 10 μM, TgPPT1 100 nM
[1] = tested on: HsAPT1, HsAPT2 and TgPPT1; experiment: Steady-state kinetics, statement made for all three depalmitoylases together; format: biochemical; conditions: all three enzymes
HsAPT1 = HsAPT1 (Homo sapiens, UniProt O75608); experiment: Steady-state kinetics of fluorogenic substrate hydrolysis by recombinant HsAPT1; format: biochemical; conditions: QStE 10 μM, HsAPT1 50 nM
Chain of HsAPT1 (O75608 whole entry): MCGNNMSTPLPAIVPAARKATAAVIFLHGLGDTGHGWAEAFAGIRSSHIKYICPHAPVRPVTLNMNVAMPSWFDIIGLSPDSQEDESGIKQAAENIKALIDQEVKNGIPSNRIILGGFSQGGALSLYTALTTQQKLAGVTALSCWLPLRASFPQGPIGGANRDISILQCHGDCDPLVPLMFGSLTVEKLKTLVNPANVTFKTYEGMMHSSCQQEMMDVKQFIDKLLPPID

[2] = biological target: T1, monoacylglycerol lipase (MGLL) (Homo sapiens, UniProt Q99685); experiment: QStE hydrolysis by recombinant MGLL; format: biochemical; conditions: QStE 10 μM, MGLL 500 nM
T1 sequence (Q99685 1-303): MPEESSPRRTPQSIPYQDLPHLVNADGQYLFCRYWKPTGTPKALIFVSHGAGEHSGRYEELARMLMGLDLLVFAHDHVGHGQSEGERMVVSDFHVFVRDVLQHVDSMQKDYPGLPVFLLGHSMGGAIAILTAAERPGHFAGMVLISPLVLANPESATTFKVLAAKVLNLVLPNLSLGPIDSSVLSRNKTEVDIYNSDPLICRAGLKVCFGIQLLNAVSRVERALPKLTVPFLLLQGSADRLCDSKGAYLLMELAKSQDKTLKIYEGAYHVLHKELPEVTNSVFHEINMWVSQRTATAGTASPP

phospholipase A2 (PLA2) = phospholipase A2 (PLA2) (Sus scrofa, UniProt P00592); experiment: QStE hydrolysis by recombinant PLA2; format: biochemical; conditions: QStE 10 μM, PLA2 500 nM
Chain of phospholipase A2 (PLA2) (P00592 23-146): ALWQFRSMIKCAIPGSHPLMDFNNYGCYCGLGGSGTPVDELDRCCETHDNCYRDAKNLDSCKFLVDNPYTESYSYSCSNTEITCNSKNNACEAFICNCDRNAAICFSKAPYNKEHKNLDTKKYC

mouse liver lysates = experiment: Substrate hydrolysis in mouse liver homogenate with or without Palmostatin B; format: biochemical; conditions: lysate 20 μg; for substrate processing by mouse liver lysates: substrate 5 μM
Outline: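 Liver from 14-week-old virgin female C57BL/6 mice, washed twice in cold PBS, minced, sonicated in cold PBS, clarified, protein quantified by BCA. Homogenate (20 μg) preincubated with DMSO or Palmostatin B (10 μM) for 30 min on ice, then fluorogenic thioester substrate or colorimetric esterase substrate 4-NPO added (5 μM). Hydrolysis plotted.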

[3] = Solubility of the quenched substrates in buffer; format: physicochemical; conditions: method not described
PC3 cell lysate = experiment: QStE hydrolysis in PC3 cell lysate with inhibitors; format: biochemical, human; conditions: lysate 20 μg, inhibitor 10 μM, 30 min on ice, QStE 5 μM; three replicates
T. gondii lysates = experiment: In situ depalmitoylase activity in T. gondii lysates; format: biochemical, Toxoplasma gondii; conditions: ASC20KRNT 2.5 μM, Ku80 T. gondii lysate 5 μg, inhibitor 10 μM

Q: With CN(C)c1ccc(/N=N/c2ccc(C(=O)NCCCn3cc(CCCCCCCCCCCCCCCC(=O)SC[C@H](NC(=O)c4cc5ccc(O)cc5oc4=O)C(=O)N4CCOCC4)nn3)cc2)cc1 [QStE, (R)-S-(2-(7-hydroxy-2-oxo-2H-chromene-3-carboxamido)-3-morpholino-3-oxopropyl) (E)-16-(1-(3-(4-((4-(dimethylamino)phenyl)diazenyl)benzamido)propyl)-1H-1,2,3-triazol-4-yl)hexadecanethioate] as the compound, how does the “QStE hydrolysis by TgPPT1, specificity panel” value (TgPPT1) read?
A: readily hydrolyzed

Q: What about the “catalytic efficiency for QStE compared to QSE, times greater” value [1] of the same compound?
A: 10-30 times

Q: And the “QStE hydrolysis by APT1, specificity panel” value (HsAPT1)?
A: readily hydrolyzed

Q: And the “QStE hydrolysis by MGLL” value [2]?
A: not hydrolyzed

Q: What about the “QStE hydrolysis by PLA2” value (phospholipase A2 (PLA2)) of the same compound?
A: not hydrolyzed

Q: What about the “substrate processing by mouse liver lysates” value (mouse liver lysates) of the same compound?
A: robust processing

Q: What about the “soluble in aqueous buffer at concentrations up to” value ([3]; aqueous buffer) of the same compound?
A: up to 100 μM

Q: What about the “soluble in detergent supplemented buffer at concentrations up to” value ([3]; buffer with CHAPS, 10 mM) of the same compound?
A: up to 500 μM

Q: For CCCCCCCCCCCCCCCCS(=O)(=O)F [HDSF, hexadecylsulfonyl fluoride], which “effect of inhibitor on QStE processing in PC3 cell lysate” value (PC3 cell lysate) is on record?
A: only minor reductions

Q: Which “effect of inhibitor on QStE processing in PC3 cell lysate” value (PC3 cell lysate) does the source give for COc1ccc(N2CCN(C(=O)c3cc4c(s3)-c3ccccc3S(=O)(=O)C4)CC2)cc1 [ML349] here?
A: only minor reductions

Q: For O=C(CN1CCN(C(=O)c2ccco2)CC1)Nc1cc(C(F)(F)F)ccc1Cl [ML348], which “effect of inhibitor on QStE processing in PC3 cell lysate” value (PC3 cell lysate) is on record?
A: only minor reductions

Q: Which “substrate processing by mouse liver lysates” value (mouse liver lysates) does the source give for CCCCCCCC(=O)Oc1ccc([N+](=O)[O-])cc1 [4-NPO, 4-nitrophenyl octanoate] here?
A: more effectively processed

Q: For CCCCCCCCCC[C@@H]1C(=O)O[C@H]1CCc1ccc(OC)c(OC)c1 [PalmB, Palmostatin B], which “effect of inhibitor on QStE processing in PC3 cell lysate” value (PC3 cell lysate) is on record?
A: completely block

Q: And the “effect of inhibitor on 4-NPO processing in mouse liver lysates” value (mouse liver lysates; inhibitor 10 μM, 30 min on ice, 4-NPO 5 μM)?
A: only slightly reduced

Q: And the “effect of inhibitor on QStE processing in mouse liver lysates” value (mouse liver lysates; inhibitor 10 μM, 30 min on ice, QStE 5 μM)?
A: completely blocked

Q: What about the “effect of inhibitor on activity in T. gondii lysate” value (T. gondii lysates) of the same compound?
A: completely abolished

Q: For O=S(=O)(F)Cc1ccccc1 [PMSF, phenylmethylsulfonyl fluoride], which “effect of inhibitor on QStE processing in PC3 cell lysate” value (PC3 cell lysate) is on record?
A: did not reduce
